In ChEMBL document CHEMBL4396917, “Synthesis and biological evaluation of novel benzylidene-succinimide derivatives as noncytotoxic antiangiogenic inhibitors with anticolorectal cancer activity in vivo” (Eur J Med Chem, 2019):
Activity calls are given as the source filed them. No cut-off for these calls is given here.

Assays:
HCT-116 = test: Cytotoxicity against human HCT116 cells assessed as reduction in cell growth after 72 hrs by MTT assay; assay type: cell-based; conditions: HCT-116, 72 h
SW480 = test: Cytotoxicity against human SW480 cells assessed as reduction in cell growth after 72 hrs by MTT assay; assay type: cell-based; conditions: SW480, 72 h
NCM460 = test: Cytotoxicity against human NCM460 cells assessed as reduction in cell growth after 72 hrs by MTT assay; assay type: cell-based; conditions: NCM460, 72 h
Chorioallantoic membrane [1] = test: Antiangiogenic activity in Leghorn chicken fertilized egg chorioallantoic membrane at 10 nM/egg measured after 48 hrs by CAM assay; assay type: functional, tissue-based; conditions: Gallus gallus
Summary of the method: (§1)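 Fertile Leghorn eggs incubated at 37.8°C, 40% humidity; window opened on day 7; compound, sunitinib or 0.9% NaCl mixed with DMSO applied on filter paper onto CAM; 48 h incubation, methanol fixation, photography; nascent vessels counted.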

Mus musculus = test: Antiangiogenic activity in Matrigel plug angiogenic Balb/c mouse model assessed as impaired vascularization by measuring loss of red colour in VEGF-supplemented matrigel at 20 to 60 mg/kg, sc measured after 15 days; assay type: functional, organism-based
Summary of the method: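 Balb/c nude mice (6–8 weeks), three groups, injected subcutaneously with 400 μL Matrigel alone or with VEGF (250 ng/mL) and/or compound; after 15 days plugs removed, weighed and photographed.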

HUVEC [2] = test: Antiangiogenic activity against HUVEC assessed as inhibition of cell proliferation measured […] by MTT assay; assay type: functional, cell-based; conditions: Homo sapiens, 0.5 h
Chorioallantoic membrane [3] = test: Antiangiogenic activity in Leghorn chicken fertilized egg chorioallantoic membrane measured after 48 hrs by CAM assay; assay type: functional, tissue-based; conditions: Gallus gallus; summary of the method: as §1
HUVEC [4] = test: Antiangiogenic activity against VEGF-induced HUVEC assessed as inhibition of cell proliferation preincubated for 30 mins followed by VEGF addition measured after 24 hrs by MTT assay; assay type: functional, cell-based; conditions: Homo sapiens
Summary of the method: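 HUVECs seeded 24 h, starved 16 h in M200 with 2% FBS, pretreated 30 min with compound at 0.1, 1, 10, 20 or 40 μM, then stimulated with VEGF (25 ng/mL) for 24 h; viability read by MTT; IC50 determined.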

CCCCCN1C(=O)C/C(=C\c2cccc(C(=O)Nc3ccc(OC)cc3)c2)C1=O
IC50 (HCT-116): > 100 µM | IC50 (SW480): > 100 µM | IC50 (NCM460): > 100 µM

CSc1cccc(NC(=O)c2cccc(/C=C3\CC(=O)N(c4ccccc4)C3=O)c2)c1
IC50 (HCT-116): 65.2 µM | IC50 (SW480): 74.3 µM | IC50 (NCM460): > 100 µM

O=C(Nc1ccc(OC(F)F)cc1)c1cccc(/C=C2\CC(=O)N(c3ccccc3)C2=O)c1
IC50 (HCT-116): > 100 µM | IC50 (SW480): > 100 µM | IC50 (NCM460): > 100 µM

O=C(NC1CCCCC1)c1cccc(/C=C2\CC(=O)N(c3ccccc3)C2=O)c1
Activity (Chorioallantoic membrane [1]): Active | IC50 (HCT-116): > 100 µM | IC50 (SW480): > 100 µM | IC50 (NCM460): > 100 µM

COc1ccc(NC(=O)c2cccc(CC3CC(=O)N(c4ccc(C)cc4)C3=O)c2)cc1 (stereo not given)
IC50 (HCT-116): > 100 µM | Activity (Mus musculus): Active | IC50 (SW480): > 100 µM | IC50 (NCM460): > 100 µM

Cc1ccc(N2C(=O)C/C(=C\c3cccc(C(=O)Nc4ccc(Cl)cc4)c3)C2=O)cc1
IC50 (HCT-116): > 100 µM | IC50 (SW480): > 100 µM | IC50 (NCM460): > 100 µM

O=C(NCc1ccccc1)c1cccc(/C=C2\CC(=O)N(c3ccccc3)C2=O)c1
Activity (Chorioallantoic membrane [1]): Active | IC50 (HCT-116): > 100 µM | IC50 (SW480): > 100 µM | IC50 (NCM460): > 100 µM

CCc1cccc(NC(=O)c2cccc(/C=C3\CC(=O)N(Cc4ccccc4)C3=O)c2)c1
IC50 (HCT-116): 80.6 µM | IC50 (SW480): 91.5 µM | IC50 (NCM460): > 100 µM

O=C(Nc1ccccc1)c1cccc(/C=C2\CC(=O)N(c3ccccc3)C2=O)c1
IC50 (HCT-116): > 100 µM | IC50 (SW480): > 100 µM | IC50 (NCM460): > 100 µM

Cc1ccc(NC(=O)c2cccc(/C=C3\CC(=O)N(c4ccccc4)C3=O)c2)cc1C
IC50 (HCT-116): > 100 µM | IC50 (SW480): > 100 µM | IC50 (NCM460): > 100 µM

CCc1cccc(NC(=O)c2cccc(/C=C3\CC(=O)N(c4ccccc4)C3=O)c2)c1
IC50 (HCT-116): 81.2 µM | IC50 (SW480): 88.6 µM | IC50 (NCM460): > 100 µM

CCc1ccc(NC(=O)c2cccc(/C=C3\CC(=O)N(c4ccccc4)C3=O)c2)cc1
IC50 (HCT-116): > 100 µM | IC50 (SW480): > 100 µM | IC50 (NCM460): > 100 µM

CCCCN1C(=O)C/C(=C\c2cccc(C(=O)Nc3cccc(CC)c3)c2)C1=O
IC50 (HCT-116): 75.3 µM | IC50 (SW480): 83.2 µM | IC50 (NCM460): > 100 µM

O=C(c1cccc(/C=C2\CC(=O)N(c3ccccc3)C2=O)c1)N1CCCC1
Activity (Chorioallantoic membrane [1]): Active | IC50 (HCT-116): > 100 µM | IC50 (SW480): > 100 µM | IC50 (NCM460): > 100 µM

CCOc1ccc(NC(=O)c2cccc(/C=C3\CC(=O)N(Cc4ccccc4)C3=O)c2)cc1
IC50 (HCT-116): 41.7 µM | IC50 (SW480): 73.2 µM | IC50 (NCM460): > 100 µM

Cc1ccc(N2C(=O)C/C(=C\c3cccc(C(=O)Nc4cccc(F)c4)c3)C2=O)cc1
IC50 (HCT-116): > 100 µM | IC50 (SW480): 96.9 µM | IC50 (NCM460): > 100 µM

COc1ccc(OC)c(NC(=O)c2cccc(/C=C3\CC(=O)N(c4ccccc4)C3=O)c2)c1
IC50 (HCT-116): > 100 µM | IC50 (SW480): > 100 µM | IC50 (NCM460): > 100 µM

CCCCNC(=O)c1cccc(/C=C2\CC(=O)N(Cc3ccccc3)C2=O)c1
IC50 (HCT-116): 95 µM | IC50 (SW480): > 100 µM | IC50 (NCM460): > 100 µM

CCc1cccc(NC(=O)c2cccc(/C=C3\CC(=O)N(c4ccc(C)cc4)C3=O)c2)c1
IC50 (HCT-116): 41.5 µM | IC50 (SW480): 65.3 µM | IC50 (NCM460): > 100 µM

COc1ccc(NC(=O)c2cccc(/C=C3\CC(=O)N(c4ccccc4)C3=O)c2)cc1
Activity (Chorioallantoic membrane [1]): Active | IC50 (HCT-116): > 100 µM | IC50 (SW480): > 100 µM | IC50 (NCM460): > 100 µM

Cc1ccc(NC(=O)c2cccc(/C=C3\CC(=O)N(c4ccccc4)C3=O)c2)cc1
IC50 (HCT-116): > 100 µM | IC50 (SW480): > 100 µM | IC50 (NCM460): > 100 µM

COc1ccc(NC(=O)c2cccc(/C=C3\CC(=O)N(c4ccccc4)C3=O)c2)c(C)c1
IC50 (HCT-116): > 100 µM | IC50 (SW480): > 100 µM | IC50 (NCM460): > 100 µM

O=C(Nc1cccc(F)c1)c1cccc(/C=C2\CC(=O)N(c3ccccc3)C2=O)c1
IC50 (HCT-116): > 100 µM | IC50 (SW480): > 100 µM | IC50 (NCM460): > 100 µM

COc1cc(NC(=O)c2cccc(/C=C3\CC(=O)N(c4ccccc4)C3=O)c2)cc(OC)c1OC
IC50 (HCT-116): > 100 µM | IC50 (SW480): > 100 µM | IC50 (NCM460): > 100 µM

Cc1cccc(NC(=O)c2cccc(/C=C3\CC(=O)N(c4ccccc4)C3=O)c2)c1
IC50 (HCT-116): > 100 µM | IC50 (SW480): > 100 µM | IC50 (NCM460): > 100 µM

CCOc1ccc(NC(=O)c2cccc(/C=C3\CC(=O)N(c4ccccc4)C3=O)c2)cc1
IC50 (HCT-116): 84.8 µM | IC50 (SW480): 91.5 µM | IC50 (NCM460): > 100 µM

CCN(CC)CCNC(=O)c1c(C)[nH]c(/C=C2\C(=O)Nc3ccc(F)cc32)c1C [SUNITINIB]
IC50 (HUVEC [2]): 6.46 µM | Activity (Chorioallantoic membrane [3]): Active | IC50 (HUVEC [4]): 3.63 µM

O=C(Nc1ccc(Cl)cc1)c1cccc(/C=C2\CC(=O)N(c3ccccc3)C2=O)c1
Activity (Chorioallantoic membrane [1]): Active | IC50 (HCT-116): > 100 µM | IC50 (SW480): > 100 µM | IC50 (NCM460): > 100 µM

O=C(c1cccc(/C=C2\CC(=O)N(c3ccccc3)C2=O)c1)N1CCOCC1
Activity (Chorioallantoic membrane [1]): Active | IC50 (HCT-116): > 100 µM | IC50 (SW480): > 100 µM | IC50 (NCM460): > 100 µM

O=C(Nc1ccc(F)cc1)c1cccc(/C=C2\CC(=O)N(c3ccccc3)C2=O)c1
IC50 (HCT-116): > 100 µM | IC50 (SW480): > 100 µM | IC50 (NCM460): > 100 µM

O=C(Nc1ccc(Cl)cc1)c1cccc(/C=C2\CC(=O)N(Cc3ccccc3)C2=O)c1
IC50 (HCT-116): > 100 µM | IC50 (SW480): > 100 µM | IC50 (NCM460): > 100 µM
